According to ChEMBL document CHEMBL1125497, “Synthesis and anticonvulsant activity of enaminones” (J Med Chem, 1992):

How the values were obtained:
[1] = Antiepileptic activity in male CF1 mice 30 min after administration measured in subcutaneous pentylenetetrazole (scMet) test at a dose of 100 mg/kg (no. of animals treated /protected); activity value is 0/1; format: functional, Mus musculus
[2] = Dose at which anticonvulsant activity was observed in mice; format: functional, Mus musculus
[3] = Antiepileptic activity in male CF1 mice 4 hr after administration measured in subcutaneous pentylenetetrazole (scMet) test at a dose of 300 mg/kg (no. of animals treated /protected); activity value is 0/1; format: functional, Mus musculus
[4] = tested on: Rattus norvegicus; test: Per oral dose (30 mg/Kg) reducing rat corneal kindling 0.5 hr after administration.; format: functional
In short: (§1)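 Sprague-Dawley rats (85–95 g initial) were kindled with 4 s, 8 mA corneal stimulations (butacaine anesthesia) to 10 consecutive stage 5 seizures. After a vehicle shock and a 2-day shock-free period, test drug was given ip or po and a single shock applied at time of peak effect. Seizures were scored on a modified Racine 0–5 scale. ED50 is the dose reducing severity by 50% (Litchfield–Wilcoxon).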

[5] = Antiepileptic activity in male CF1 mice 30 min after administration measured in subcutaneous pentylenetetrazole (scMet) test at a dose of 300 mg/kg (no. of animals treated /protected); activity value is 0/1; format: functional, Mus musculus
[6] = Antiepileptic activity in male CF1 mice 4 hr after administration measured in neurological toxicity (Tox) test at a dose of 300 mg/kg (no. of animals treated /protected); activity value is 0/2; format: functional, Mus musculus
[7] = tested on: Rattus norvegicus; test: Per oral dose (40 mg/Kg) reducing rat corneal kindling 0.5 hr after administration.; format: functional; in short: as §1
[8] = tested on: Rattus norvegicus; test: Average seizure score for the rat cornea 0.5 hr after peroral administration of 0 mg/kg of compound; format: functional; conditions: route oral; in short: as §1
[9] = Antiepileptic activity in male CF1 mice 4 hr after administration measured in maximum electroshock seizure(MES) test at a dose of 100 mg/kg (no. of animals treated /protected); activity value is 0/3; format: functional, Mus musculus
[10] = Antiepileptic activity in male CF1 mice 0.25 hr after oral administration measured in neurological toxicity (Tox) test at a dose of 10 mg/kg (no. of animals treated /protected); activity value is 0/4; format: functional, Mus musculus
[11] = tested on: Rattus norvegicus; test: Average seizure score for the rat cornea 0.5 hr after peroral administration of 50 mg/kg of compound; format: functional; conditions: route oral; in short: as §1
[12] = Antiepileptic activity in male CF1 mice 30 min after administration measured in maximum electroshock seizure(MES) test at a dose of 300 mg/kg (no. of animals treated /protected); activity value is 1/1; format: functional, Mus musculus
[13] = tested on: Rattus norvegicus; test: Per oral dose (50 mg/Kg) reducing rat corneal kindling 0.5 hr after administration.; format: functional; in short: as §1
[14] = Antiepileptic activity in male CF1 mice 30 min after administration measured in neurological toxicity (Tox) test at a dose of 300 mg/kg (no. of animals treated /protected); activity value is 4/4; format: functional, Mus musculus
[15] = tested on: Rattus norvegicus; test: Average seizure score for the rat cornea 0.5 hr after peroral administration of 30 mg/kg of compound; format: functional; conditions: route oral; in short: as §1
[16] = Antiepileptic activity in male CF1 mice 1 hr after oral administration measured in maximum electroshock seizure(MES) test at a dose of 10 mg/kg; activity value is 4/4; format: functional, Mus musculus
[17] = Antiepileptic activity in male CF1 mice 1 hr after oral administration measured in maximum electroshock seizure(MES) test at a dose of 6 mg/kg (no. of animals treated /protected); activity value is 1/4; format: functional, Mus musculus
[18] = Protective index was measured as TD50/ED50; format: ADME; conditions: read-out: PI
[19] = Time of peak anticonvulsant effect in CF1 mice; format: functional, Mus musculus
In short: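 Male CF1 mice (ca. 24–34 g), compound in 0.5% methylcellulose suspension given ip or po; time (h) at which MES protection (against tonic hind limb extension) peaked was recorded and used for ED50 determination.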

[20] = Oral dose producing neurotoxic effects in 50% of rats; format: ADME, organism-based; conditions: rat, in vivo
In short: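 Phase VI screen in male Sprague-Dawley rats dosed orally. MES protection and rotorod toxicity were scored as animals responding over animals tested at 0.25, 0.5, 1, 2 and 4 h.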

[21] = Time of peak neurotoxic effect in CF1 mice; format: ADME; conditions: mouse, in vivo
In short: (§2)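 Male CF1 mice (ca. 24–34 g), compound ip in 0.5% methylcellulose suspension; neurological deficit assessed by rotorod test, time (h) of peak neurotoxic effect recorded for TD50 determination.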

[22] = Antiepileptic activity in male CF1 mice 4 hr after administration measured in neurological toxicity (Tox) test at a dose of 100 mg/kg (no. of animals treated /protected); activity value is 0/4; format: functional, Mus musculus
[23] = Antiepileptic activity in male CF1 mice 0.5 hr after oral administration measured in neurological toxicity (Tox) test at a dose of 10 mg/kg (no. of animals treated /protected); activity value is 0/4; format: functional, Mus musculus
[24] = tested on: Rattus norvegicus; test: Per oral dose (0 mg/Kg) reducing rat corneal kindling 0.5 hr after administration.; format: functional; in short: as §1
[25] = tested on: Rattus norvegicus; test: Dose reducing the seizure severity in rat cornea 0.5 hr after peroral administration.; format: ADME, organism-based; conditions: po; in short: as §1
[26] = Dose producing neurotoxic effects in 50% of the CF1 mice after intraperitoneal administration.; format: functional; conditions: Mus musculus, ip; read-out: ED50 (the source's name)
In short: (§3)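 Phase II quantification in CF1 male mice (ca. 24–34 g), dosing ip or po in 0.5% methylcellulose suspension. ED50 is protection from tonic hind limb extension in MES. TD50 is rotorod neurotoxicity. Both were read at time of peak effect and derived by Litchfield–Wilcoxon with 95% confidence limits.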

[27] = Time of peak neurotoxic effect in CF1 MICE after ip administration.; format: ADME, organism-based; conditions: mouse, in vivo; in short: as §2
[28] = Dose showing neurotoxicity in 50% of the at the time of peak neurotoxic effect in CF1 MICE after po administration.; format: toxicity, organism-based; conditions: CF1, mouse, in vivo; in short: as §3
[29] = Dose protecting 50% of the mice from tonic hind limb extension at the time of […] after ip administration.; format: functional; conditions: Mus musculus, Hindlimb; in short: as §3
[30] = Protective index was measured as TD50/MES ED50 in mice on po administration; format: ADME, organism-based; conditions: mouse, in vivo, read-out: PI
In short: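 Male CF1 mice (ca. 24–34 g) dosed orally with 0.5% methylcellulose suspension. MES ED50 (protection of 50% from tonic hind limb extension) and rotorod TD50, each determined at time of peak effect by Litchfield and Wilcoxon. PI = TD50/MES ED50.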

[31] = Antiepileptic activity in male CF1 mice 4 hr after administration measured in neurological toxicity (Tox) test at a dose of 100 mg/kg; activity value is 0/4; format: functional, Mus musculus
[32] = Antiepileptic activity in male CF1 mice 4 hr after administration measured in maximum electroshock seizure(MES) test at a dose of 300 mg/kg; format: functional, Mus musculus
[33] = Antiepileptic activity in male CF1 mice 0.25 hr after oral administration measured in maximum electroshock seizure(MES) test at a dose of 50 mg/kg (no. of animals treated /protected); activity value is 2/4; format: functional, Mus musculus

Structure (SMILES)	Activity [1]	Dose [2]	Activity [3]	Activity [5]	Activity [6]	Average seizure score [8]	Activity [9]	Average seizure score [11]	Activity [12]	Reduction [13]	selectivity ratio [18]	TPE [19]	TD50 [20]	TPE [21]	Reduction [24]	other results
COC(=O)C1C(=O)C=C(Nc2ccc(Cl)cc2)CC1C (centres undefined)	0	<=100 mg kg-1	0	0	0	4.9	0	1.7	1	67%	9.7	0.5	> 380 mg/kg	2	0%	Reduction [4]: 40%; Reduction [7]: 49%; Activity [10]: 0; Activity [14]: 4; Average seizure score [15]: 3; Activity [16]: 4; Activity [17]: 1; Activity [22]: 0; Activity [23]: 0; ED50 ([25]; rat, in vivo): 34.2 mg/kg; TD50 [26]: 255 mg/kg
COC(=O)C1C(=O)C=C(NCc2ccccc2)CC1C (centres undefined)	0	<=100 mg kg-1	0	0	0	5	0	3.6	1	29%	7.7	0.5	> 500 mg/kg	1	0%	TPE [27]: 0.25 h; TD50 [28]: > 500 mg/kg; ED50 [29]: 42 mg/kg; selectivity ratio [30]: > 3.1; Activity [31]: 0; Activity [32]: 0.1; ED50 ([25]; Rattus norvegicus, Cornea): 78.3 mg/kg; Activity [33]: 2
